Results reported in ChEMBL document CHEMBL1124511, “N-(cyclohexylcarbonyl)-D-phenylalanines and related compounds. A new class of oral hypoglycemic agents. 2” (1989).

Each compound was assayed on Mus musculus (assay: Percent decrease in blood glucose level, after peroral administration of 100 mg/kg of compound in mice; Inactive). Conditions: route oral.
Format: functional

`CC(C)[C@H]1CC[C@@H](C(=O)N[C@H](Cc2ccccc2)C(=O)O)CC1` was tested. Which Hypoglycemic activity did it give?
The Hypoglycemic activity was <20%.

Which Hypoglycemic activity does the source give for `O=C(N[C@H](Cc1ccccc1)C(=O)O)C1CCCCCC1` here?
Its Hypoglycemic activity is <20%.

Which Hypoglycemic activity does the source give for `CC(C)[C@H]1CC[C@H](C(=O)NCCc2ccccc2)CC1` here?
The Hypoglycemic activity was <20%.

With `O=C(O)[C@@H](Cc1ccccc1)NC(=O)[C@H]1CC[C@H](c2ccccc2)CC1` as the compound, how does the Hypoglycemic activity read?
Its Hypoglycemic activity is <20%.

Which Hypoglycemic activity does the source give for `CCCCC[C@H]1CC[C@H](C(=O)N[C@H](Cc2ccccc2)C(=O)O)CC1` here?
The Hypoglycemic activity was <20%.

For `CC(C)[C@H]1CC[C@H](C(=O)N[C@@H](Cc2ccccc2)C(N)=O)CC1`, which Hypoglycemic activity is on record?
Its Hypoglycemic activity is <20%.

Which Hypoglycemic activity does the source give for `O=C(N[C@H](Cc1ccccc1)C(=O)O)C1CC2CCC1C2` (stereo partly drawn) here?
Its Hypoglycemic activity is <20%.

For `O=C(N[C@H](Cc1ccccc1)C(=O)O)C1CCc2ccccc2C1` (stereo partly drawn), which Hypoglycemic activity is on record?
The Hypoglycemic activity was <20%.

Species: Mus musculus
Test: Hypoglycemic activity causing more than a 20% blood glucose decrease in fasting mice
Format: functional
Conditions: not given
Summary of the method: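 Male ICR-CD1 mice, 5 weeks old, 18 h fasted, groups of five. Oral dosing as a suspension in 0.5% (carboxymethyl)cellulose–0.14 M NaCl, 1 mL/kg; vehicle control run in parallel. Carotid blood taken at 1 h; glucose by glucose-oxidase-peroxidase. Student's t test (p < 0.05). Value is the lowest dose giving >20% glucose decrease.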

`CC(C)[C@H]1CC[C@H](C(=O)N[C@@H](Cc2ccccc2)C(=O)OCc2ccccc2)CC1` was tested. Which “Minimum effective hypoglycemic dose” value did it give?
Its value is 25 mg/kg.

For `CC[C@H]1CC[C@H](C(=O)N[C@H](Cc2ccccc2)C(=O)O)CC1`, which “Minimum effective hypoglycemic dose” value is on record?
The value was 25 mg/kg.

With `C[C@H]1CC[C@H](C(=O)N[C@H](Cc2ccccc2)C(=O)O)CC1` as the compound, how does the “Minimum effective hypoglycemic dose” value read?
Its value is 25 mg/kg.

How did the “Minimum effective hypoglycemic dose” value turn out when `CC(C)(C)[C@H]1CC[C@H](C(=O)N[C@H](Cc2ccccc2)C(=O)O)CC1` was run?
The value was 6.3 mg/kg.

How did the “Minimum effective hypoglycemic dose” value turn out when `CCC[C@H]1CC[C@H](C(=O)N[C@H](Cc2ccccc2)C(=O)O)CC1` was run?
The value was 25 mg/kg.

For `CCCC[C@H]1CC[C@H](C(=O)N[C@H](Cc2ccccc2)C(=O)O)CC1`, which “Minimum effective hypoglycemic dose” value is on record?
The value was 25 mg/kg.

With `C=C(C)[C@@H]1CC=C(C(=O)N[C@H](Cc2ccccc2)C(=O)O)CC1` as the compound, how does the “Minimum effective hypoglycemic dose” value read?
The value was 25 mg/kg.

`O=C(N[C@H](Cc1ccccc1)C(=O)O)C1CCCCC1` was tested. Which “Minimum effective hypoglycemic dose” value did it give?
The value was 100 mg/kg.

How did the “Minimum effective hypoglycemic dose” value turn out when `O=C(N[C@H](Cc1ccccc1)C(=O)O)C1CCCC1` was run?
The value was 50 mg/kg.

Which “Minimum effective hypoglycemic dose” value does the source give for `CC(C)c1ccc(C(=O)N[C@H](Cc2ccccc2)C(=O)O)cc1` here?
The value was 25 mg/kg.

How did the “Minimum effective hypoglycemic dose” value turn out when `COC(=O)[C@H](Cc1ccccc1)NC(=O)[C@H]1CC[C@H](C(C)C)CC1` was run?
Its value is 3.1 mg/kg.

With `CC(C)N(C(=O)[C@H](Cc1ccccc1)NC(=O)[C@H]1CC[C@H](C(C)C)CC1)C(C)C` as the compound, how does the “Minimum effective hypoglycemic dose” value read?
Its value is 100 mg/kg.

`CC(C)[C@H]1CC[C@H](C(=O)N[C@@H](Cc2ccccc2)C(=O)O)CC1` [(S)-NATEGLINIDE] was tested. Which “Minimum effective hypoglycemic dose” value did it give?
Its value is 100 mg/kg.

How did the “Minimum effective hypoglycemic dose” value turn out when `CC(C)[C@H]1CC[C@H](C(=O)N[C@H](Cc2ccccc2)C(=O)O)CC1` [NATEGLINIDE] was run?
Its value is 1.6 mg/kg.

With `CCCCNC(=O)NS(=O)(=O)c1ccc(C)cc1` [TOLBUTAMIDE] as the compound, how does the “Minimum effective hypoglycemic dose” value read?
Its value is 25 mg/kg.
